Assays:
2008 [1] = assay: Resistant factor, ratio of IC50 for cisplatin-resistant human C13 cells to IC50 for cisplatin-sensitive human 2008 cells; type: functional
Summary of the method: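 RF^I is the IC50 in C13* cells divided by the IC50 in parental 2008 cells. Both IC50s come from a 3-day crystal violet dose–response assay, read at 540 nm.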

2008 [2] = assay: Cytotoxicity against cisplatin-sensitive human 2008 cells after 72 hrs by crystal violet dye assay; type: functional, cell-based; settings: Homo sapiens, 2008, 72 h
Summary of the method: (§1)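 2008 ovarian carcinoma cells or the cisplatin-resistant C13* subline, grown in RPMI 1640 with 10% heat-inactivated FBS and gentamycin, 5% CO2, 37 °C, mycoplasma-negative. Seeded 4 × 10^4 cells/well, exposed 24 h later to compound for 3 days. Crystal violet stain solubilized in acidic isopropanol, absorbance read at 540 nm versus untreated controls. IC50 taken from dose–response curves. Mean of three experiments run in duplicate.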

2008 [3] = assay: Cytotoxicity against cisplatin-sensitive human 2008 cells at 750 uM after 72 hrs by crystal violet dye assay; type: functional; summary of the method: as §1
[4] = Cytotoxicity against african green monkey Vero cells assessed as cell survival at 750 uM after 72 hrs by crystal violet dye assay; type: cell-based; settings: chlorocebus sabaeus, read-out: Activity
Summary of the method: (§2)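 Vero cells (African green monkey kidney) grown in MEM with 10% heat-inactivated fetal calf serum, penicillin G and streptomycin, 5% CO2, 37 °C. Seeded 4 × 10^4 cells/well, exposed 24 h later to compound for 3 days. Methanol-fixed, crystal violet-stained, dye solubilized in acidic isopropanol, absorbance read at 540 nm. Cytotoxicity is calculated against untreated controls. Mean of three experiments run in duplicate.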

[5] = Cytotoxicity against cisplatin-resistant human C13 cells at 750 uM after 72 hrs by crystal violet dye assay; type: functional; summary of the method: as §1
[6] = Cytotoxicity against african green monkey Vero cells assessed as inhibition of growth at 750 uM after 72 hrs by crystal violet dye assay; type: cell-based; settings: chlorocebus sabaeus, read-out: Activity; summary of the method: as §2
[7] = Cytotoxicity against cisplatin-resistant human C13 cells after 72 hrs by crystal violet dye assay; type: functional, cell-based; settings: C13, 72 h; summary of the method: as §1
Vero [8] = assay: Cytotoxicity against african green monkey Vero cells after 72 hrs by crystal violet dye assay; type: cell-based; settings: Chlorocebus sabaeus; summary of the method: as §2
Vero [9] = assay: Resistance factor, ratio of IC50 for african green monkey Vero cells to IC50 for cisplatin-resistant human C13 cells
Summary of the method: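 RF^II is the IC50 in Vero cells divided by the IC50 in C13* cells. Each IC50 comes from a 3-day crystal violet dose–response assay, read at 540 nm.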

Vero [10] = assay: Cytotoxicity against african green monkey Vero cells at 5 uM after 72 hrs by crystal violet dye assay; type: cell-based; settings: chlorocebus sabaeus; summary of the method: as §2
Vero [11] = assay: Cytotoxicity against african green monkey Vero cells at 10 uM after 72 hrs by crystal violet dye assay; type: cell-based; settings: chlorocebus sabaeus; summary of the method: as §2
2008 [12] = assay: Cytotoxicity against cisplatin-sensitive human 2008 cells at 10 uM after 72 hrs by crystal violet dye assay; type: functional; summary of the method: as §1
[13] = Cytotoxicity against cisplatin-resistant human C13 cells at 10 uM after 72 hrs by crystal violet dye assay; type: functional; summary of the method: as §1

| Compound | Ratio IC50 2008 [1] | IC50 2008 [2] [µM] | Activity 2008 [3] [%] | viability at 72 h, 750 µM [4] [%] | Activity [5] [%] | inhibition at 72 h, 750 µM [6] [%] | IC50 [7] [µM] | IC50 (Vero [8]) [µM] | Ratio IC50 (Vero [9]) | Activity (Vero [10]) [%] | Activity (Vero [11]) [%] | Activity 2008 [12] [%] | Activity [13] [%] |
| --- | --- | --- | --- | --- | --- | --- | --- | --- | --- | --- | --- | --- | --- |
| O=C(/C=C/c1ccc(O[C@@H]2O[C@H](CO)[C@@H](O)[C@H](O)[C@H]2O)c(O)c1)CC(=O)/C=C/c1ccc(O[C@@H]2O[C@H](CO)[C@@H](O)[C@H](O)[C@H]2O)c(O)c1 | >2 | 480 | 70 | 80 | 15 | – | – | – | – | – | – | – | – |
| COc1cc(/C=C/C(=O)CC(=O)/C=C/c2ccc(O[C@@H]3O[C@H](CO)[C@@H](O)[C@H](O)[C@H]3O)c(OC)c2)ccc1O[C@@H]1O[C@H](CO)[C@@H](O)[C@H](O)[C@H]1O | 3.8 | 220 | – | – | – | 20 | 840 | – | – | – | – | – | – |
| O=C(/C=C/c1ccc(O[C@@H]2O[C@H](CO)[C@@H](O)[C@H](O)[C@H]2O)cc1)CC(=O)/C=C/c1ccc(O[C@@H]2O[C@H](CO)[C@@H](O)[C@H](O)[C@H]2O)cc1 | 3.8 | 22 | – | – | – | – | 83 | 330 | 3.97 | – | – | – | – |
| COc1cc(/C=C/C(=O)CC(=O)/C=C/c2ccc(O)c(OC)c2)ccc1O [CURCUMIN] | 3.4 | 5 | – | – | – | – | 17 | 22 | 1.3 | 10 | 25 | 90 | 45 |
